Reference: ChEMBL document CHEMBL3120083, “Discovery of N-[4-[6-tert-butyl-5-methoxy-8-(6-methoxy-2-oxo-1H-pyridin-3-yl)-3-quinolyl]phenyl]methanesulfonamide (RG7109), a potent inhibitor of the hepatitis C virus NS5B polymerase” (J Med Chem, 2014)

Assays:
[1] = test system: Hepatitis C virus; test: Antiviral activity against Hepatitis C virus genotype 1b clinical isolate RO-10 expressing NS5B assessed as inhibition of viral replication after 4 days by luciferase reporter gene assay; format: functional, organism-based, Hepacivirus hominis; conditions: genotype 1b clinical isolate RO-10, 96 h
[2] = Cmax in Wistar/Han rat at 30 mg/kg, po of amorphus MBP compound; format: ADME, organism-based; design: dose 30 mg/kg, route oral; conditions: in vivo
Method in brief: (§1)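 Single oral dose by gavage in 2% Klucel LF in water (the amorphous MBP was made by solvent-controlled co-precipitation with Eudragit L100-55 from DMA into chilled pH 3.0 dilute HCl), n = 3. EDTA blood typically sampled at 0.25, 0.5, 1, 2, 4, 6, 8 and 24 h. Plasma levels by LC/MS/MS after acetonitrile protein precipitation.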

[3] = test system: Hepatitis C virus; test: Antiviral activity against Hepatitis C virus genotype 1a H77 expressing NS5B assessed as inhibition of viral replication after 4 days by luciferase reporter gene assay; format: functional, organism-based, Hepacivirus hominis; conditions: genotype 1a H77, 96 h
[4] = test system: Hepatitis C virus; test: Antiviral activity against Hepatitis C virus genotype 1b clinical isolate RO-4 expressing NS5B assessed as inhibition of viral replication after 4 days by luciferase reporter gene assay; format: functional, organism-based, Hepacivirus hominis; conditions: genotype 1b clinical isolate RO-4, 96 h
[5] = Volume of distribution at steady state in Beagle dog at 0.86 mg/kg, iv; format: ADME, organism-based, Canis lupus familiaris; design: dose 0.86 mg/kg, route intravenous; conditions: in vivo, read-out: Vdss
Method in brief: (§2)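 Single IV bolus by tail vein or jugular cannula in 2% dimethyl acetamide/20% PEG400/23.4% HPBCD, n = 3. EDTA blood taken at typically 0.08, 0.25, 0.5, 1, 2, 4, 6, 8 and 24 h. Plasma assayed by LC/MS/MS after acetonitrile protein precipitation; clearance, Vdss and t1/2 derived from the plasma data.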

[6] = test system: Hepatitis C virus; test: Antiviral activity against Hepatitis C virus genotype 1a clinical isolate RO-33 expressing NS5B assessed as inhibition of viral replication after 4 days by luciferase reporter gene assay; format: functional, organism-based, Hepacivirus hominis; conditions: genotype 1a clinical isolate RO-33, 96 h
[7] = Cmax in Beagle dog at 30 mg/kg, po of amorphus MBP compound; format: ADME, organism-based, Canis lupus familiaris; design: dose 30 mg/kg, route oral; conditions: in vivo; method in brief: as §1
[8] = test system: Hepatitis C virus; test: Antiviral activity against Hepatitis C virus genotype 1b Con1 expressing NS5B assessed as inhibition of viral replication after 4 days by luciferase reporter gene assay; format: functional, organism-based, Hepacivirus hominis; conditions: isolate Con1, 96 h
[9] = test system: Hepatitis C virus; test: Antiviral activity against Hepatitis C virus genotype 1a clinical isolate RO-38 expressing NS5B assessed as inhibition of viral replication after 4 days by luciferase reporter gene assay; format: functional, organism-based, Hepacivirus hominis; conditions: genotype 1a clinical isolate RO-38, 96 h
[10] = test system: Hepatitis C virus; test: Antiviral activity against Hepatitis C virus genotype 1a clinical isolate RO-35 expressing NS5B assessed as inhibition of viral replication after 4 days by luciferase reporter gene assay; format: functional, organism-based, Hepacivirus hominis; conditions: genotype 1a clinical isolate RO-35, 96 h
[11] = test system: Hepatitis C virus; test: Antiviral activity against Hepatitis C virus genotype 1a clinical isolate RO-41 expressing NS5B assessed as inhibition of viral replication after 4 days by luciferase reporter gene assay; format: functional, organism-based, Hepacivirus hominis; conditions: genotype 1a clinical isolate RO-41, 96 h
[12] = Clearance in Beagle dog at 0.86 mg/kg, iv; format: ADME, organism-based, Canis lupus familiaris; design: dose 0.86 mg/kg, route intravenous; conditions: in vivo; method in brief: as §2
[13] = Drug uptake in Wistar/Han rat at 30 mg/kg, po of amorphus MBP compound measured at 8 hrs; format: ADME, organism-based; design: dose 30 mg/kg, route oral; conditions: in vivo, read-out: Drug uptake; method in brief: as §1
[14] = Half life in Wistar/Han rat at 2.6 mg/kg, iv; format: ADME, organism-based; design: dose 2.6 mg/kg, route intravenous; conditions: in vivo; method in brief: as §2
[15] = Drug uptake in Beagle dog at 30 mg/kg, po of amorphus MBP compound measured at 8 hrs; format: ADME, organism-based, Canis lupus familiaris; design: dose 30 mg/kg, route oral; conditions: in vivo, read-out: Drug uptake; method in brief: as §1
[16] = Oral bioavailability in Wistar/Han rat at 30 mg/kg of amorphus MBP compound; format: ADME, organism-based; conditions: in vivo; method in brief: as §1
[17] = test system: Hepatitis C virus; test: Antiviral activity against Hepatitis C virus genotype 1b Con1 infected in human 2209-23 cells after 72 hrs by luciferase reporter gene assay in presence of 40% human serum; format: functional, organism-based, Hepacivirus hominis; conditions: isolate Con1, 2209-23, 72 h
[18] = Oral bioavailability in Beagle dog at 30 mg/kg of amorphus MBP compound; format: ADME, organism-based, Canis lupus familiaris; conditions: in vivo; method in brief: as §1
[19] = test system: Hepatitis C virus; test: Antiviral activity against Hepatitis C virus genotype 1a clinical isolate RO-28 expressing NS5B assessed as inhibition of viral replication after 4 days by luciferase reporter gene assay; format: functional, organism-based, Hepacivirus hominis; conditions: genotype 1a clinical isolate RO-28, 96 h
[20] = Volume of distribution at steady state in Wistar/Han rat at 2.6 mg/kg, iv; format: ADME, organism-based; design: dose 2.6 mg/kg, route intravenous; conditions: in vivo, read-out: Vdss; method in brief: as §2
[21] = test system: Hepatitis C virus; test: Antiviral activity against Hepatitis C virus genotype 1b clinical isolate RO-7 expressing NS5B assessed as inhibition of viral replication after 4 days by luciferase reporter gene assay; format: functional, organism-based, Hepacivirus hominis; conditions: genotype 1b clinical isolate RO-7, 96 h
[22] = Half life in Beagle dog at 0.86 mg/kg, iv; format: ADME, organism-based, Canis lupus familiaris; design: dose 0.86 mg/kg, route intravenous; conditions: in vivo; method in brief: as §2
[23] = Thermodynamic solubility of the compound; format: physicochemical; conditions: read-out: Therm_solubility
[24] = test system: Hepatitis C virus; test: Antiviral activity against Hepatitis C virus genotype 1b clinical isolate RO-3 expressing NS5B assessed as inhibition of viral replication after 4 days by luciferase reporter gene assay; format: functional, organism-based, Hepacivirus hominis; conditions: genotype 1b clinical isolate RO-3, 96 h
[25] = test system: Hepatitis C virus; test: Antiviral activity against Hepatitis C virus genotype 1b clinical isolate RO-1 expressing NS5B assessed as inhibition of viral replication after 4 days by luciferase reporter gene assay; format: functional, organism-based, Hepacivirus hominis; conditions: genotype 1b clinical isolate RO-1, 96 h
[26] = test system: Hepatitis C virus; test: Antiviral activity against Hepatitis C virus genotype 1b clinical isolate RO-8 expressing NS5B assessed as inhibition of viral replication after 4 days by luciferase reporter gene assay; format: functional, organism-based, Hepacivirus hominis; conditions: genotype 1b clinical isolate RO-8, 96 h
[27] = test system: Hepatitis C virus; test: Antiviral activity against Hepatitis C virus genotype 1b clinical isolate RO-9 expressing NS5B assessed as inhibition of viral replication after 4 days by luciferase reporter gene assay; format: functional, organism-based, Hepacivirus hominis; conditions: genotype 1b clinical isolate RO-9, 96 h
[28] = test system: Hepatitis C virus; test: Antiviral activity against Hepatitis C virus genotype 1a clinical isolate RO-34 expressing NS5B assessed as inhibition of viral replication after 4 days by luciferase reporter gene assay; format: functional, organism-based, Hepacivirus hominis; conditions: genotype 1a clinical isolate RO-34, 96 h
[29] = test system: Hepatitis C virus; test: Antiviral activity against Hepatitis C virus genotype 1b Con1 infected in human 2209-23 cells after 72 hrs by luciferase reporter gene assay; format: functional, organism-based, Hepacivirus hominis; conditions: isolate Con1, 2209-23, 72 h
Method in brief: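 Stable GT-1b Con1 subgenomic replicon cell line expressing a renilla luciferase reporter, used as the readout of inhibition. EC50 from luciferase signal, n 2.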

[30] = AUC (0 to infinity) in Wistar/Han rat at 30 mg/kg, po of amorphus MBP compound; format: ADME, organism-based; design: time infinity, dose 30 mg/kg, route oral; conditions: plasma; method in brief: as §1
[31] = Clearance in Wistar/Han rat at 2.6 mg/kg, iv; format: ADME, organism-based; design: dose 2.6 mg/kg, route intravenous; conditions: in vivo; method in brief: as §2
[32] = AUC (0 to infinity) in Beagle dog at 30 mg/kg, po of amorphus MBP compound; format: ADME, organism-based, Canis lupus familiaris; design: time infinity, dose 30 mg/kg, route oral; conditions: plasma; method in brief: as §1
[33] = test system: Hepatitis C virus; test: Antiviral activity against Hepatitis C virus genotype 1a H77 infected in human 2209-23 cells after 72 hrs by luciferase reporter gene assay in presence of 40% human serum; format: functional, organism-based, Hepacivirus hominis; conditions: genotype 1a H77, 2209-23, 72 h
[34] = test system: Hepatitis C virus; test: Antiviral activity against Hepatitis C virus genotype 1b clinical isolate RO-2 expressing NS5B assessed as inhibition of viral replication after 4 days by luciferase reporter gene assay; format: functional, organism-based, Hepacivirus hominis; conditions: genotype 1b clinical isolate RO-2, 96 h
[35] = test system: Hepatitis C virus; test: Antiviral activity against Hepatitis C virus genotype 1a clinical isolate RO-18 expressing NS5B assessed as inhibition of viral replication after 4 days by luciferase reporter gene assay; format: functional, organism-based, Hepacivirus hominis; conditions: genotype 1a clinical isolate RO-18, 96 h

COc1ccc(-c2cc(C(C)(C)C)c(OC)c3cc(-c4ccc(NS(C)(=O)=O)cc4)cnc23)c(=O)[nH]1
EC50 [1]: 0.34 nM | Cmax [2]: 2100 ng/mL | EC50 [3]: 0.3 nM | EC50 [4]: 0.11 nM | Vd [5]: 2.8 L/kg | EC50 [6]: 0.6 nM | Cmax [7]: 1500 ng/mL | EC50 [8]: 0.32 nM | EC50 [9]: 4.3 nM | EC50 [10]: 0.3 nM | EC50 [11]: 0.6 nM | clearance [12]: 7.5 mL/min/kg | concentration at 8 h [13]: 620 ng/mL | half-life [14]: 4.3 h | concentration at 8 h [15]: 990 ng/mL | bioavailability [16]: 26% | EC50 [17]: 3.8 nM | EC90 [17]: 19 nM | bioavailability [18]: 31% | EC50 [19]: 0.9 nM | Vd [20]: 2.2 L/kg | EC50 [21]: 0.22 nM | half-life [22]: 4.3 h | solubility thermodynamic [23]: < 1 µg/mL | EC50 [24]: 0.43 nM | EC50 [25]: 0.11 nM | EC50 [26]: 0.33 nM | EC50 [27]: 0.34 nM | EC50 [28]: 0.5 nM | EC50 [29]: 1 nM | AUC(0-inf) [30]: 13800 ng·h/mL | clearance [31]: 11.4 mL/min/kg | AUC(0-inf) [32]: 23700 ng·h/mL | EC50 [33]: 10 nM | EC90 [33]: 63 nM | EC50 [34]: 0.19 nM | EC50 [35]: 0.4 nM
